# From ChEMBL document CHEMBL4513216, “Probing the Open Global Health Chemical Diversity Library for Multistage-Active Starting Points for Next-Generation Antimalarials” (ACS Infect Dis, 2020)
# Experiment: Toxicity liver stage against HepG2, at 10uM
# Type: cell-based
# Parameters: test concentration 10 uM, cell line HepG2-A16-CD81EGFP
# Settings: human, HepG2-A16-CD81EGFP cells; read-out: INHIBITION
# Summary of the method: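 Uninfected HepG2-A16-CD81EGFP cells, 3 × 10^3 per well, 1536-well, plated on prespotted compound at 10 μM final, parasite-free screening media added to match infected plates; puromycin 10 μM positive, DMSO 0.5% negative; run in parallel with 48 h PbLuc assay at 37 °C, 5% CO2; viability by CellTiter-Glo luminescence, normalized to controls.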
row,Compound,cytotoxicity at 10 µM
1,CC(C)n1nc(Cn2cccc2)c2c1CN(Cc1ccoc1)C2,1.49%
2,CC(=O)N1CCc2cc(C(=O)O)c(-c3ccsc3)nc2CC1,13.8%
3,c1cnc(-c2nc(C3CCOC3)no2)cn1 (stereo not given),7.09%
4,CN(C1CCCN(c2ccccn2)C1)S(=O)(=O)N1CCOCC1 (stereo not given),8.09%
5,O=C1NCCN1C1CCN(CCOc2ccccc2Cl)CC1,-6.69%
6,CN(C)C(=O)c1nn(C)c2c1CN(Cc1ccoc1)C2,-6.28%
7,COC[C@@]12CCO[C@@H]1CCN(C(=O)CCc1ccccc1Cl)C2,7.69%
8,O=C(c1cnc(C2CC2)s1)N1CCCC1Cn1cccn1 (stereo not given),-5.09%
9,CN(C)S(=O)(=O)CCNc1ncc2c(n1)CCN2c1ccccc1,-5.6%
10,Cc1cc(N2CCC(C(=O)O)(n3ccc(C(C)(C)C)n3)CC2)nc(N)n1,-5.6%
11,c1cc(CN2CCCC23CCCN(Cc2ccoc2)C3)ccn1 (stereo not given),2.25%
12,CCCN1CCC(NC(=O)c2ccc(F)cc2I)CC1,-11.8%
13,CN(Cc1nnc(C2CCC2)o1)C(C(N)=O)c1cccc(F)c1 (stereo not given),16.7%
14,NC(=O)COc1cccc(CN2CCc3cncnc3C2)c1,-12.9%
15,Cc1nnc([C@@H]2CCO[C@@H]3CCN(C(=O)Cc4ccsc4)C[C@@H]32)o1,9.43%
16,c1nc(N2CCOC(Cn3cncn3)C2)c2cc[nH]c2n1 (stereo not given),-7.97%
17,Cc1cccc(=O)n1CCCNc1nc(N(C)C)nc2c1CCNC2,-0.545%
18,COc1cc(CNC2CCN(c3ccccc3)C2)cc(OC)c1OC (stereo not given),3.96%
19,O=C1NC(c2ccccc2)=N[C@@]12CC[C@@H]1CN(S(=O)(=O)C3CC3)C[C@@H]12,9.91%
20,O=C(NCCN1CCOCC1)Nc1cnc2cc(Cl)ccc2c1O,-24%
21,CC(C)N1C(=O)CO[C@H]2CCN(C(=O)c3ccc4c(c3)CCC4)CC[C@@H]21,3.79%
22,Cc1ncncc1C(=O)N1CCCN(Cc2nccn2C(C)C)CC1,5.79%

row,Compound,cytotoxicity at 10 µM
1,COc1ccccc1CNC(=O)Cn1nc(-c2ccc(F)cc2)oc1=O,-10.8%
2,CC(C)c1nnc2sc(CC3CN(C(C)C)CCO3)nn12 (stereo not given),-13.8%
3,Cc1nc(C)n(CC(C)C(=O)N2CCCN(C3CCCC3)CC2)n1 (stereo not given),-0.103%
4,O=C1COC2(CCN(c3ccccn3)CC2)CN1Cc1ccccn1,-0.861%
5,O=C(Nc1ccccc1)c1n[nH]c(-n2cnnc2)n1,9.37%
6,c1ccc2oc(CN3CCCC3Cn3cncn3)nc2c1 (stereo not given),-17.2%
7,Cc1ccnc(C2(C)CCCN2S(=O)(=O)c2c(C)noc2C)n1 (stereo not given),0.795%
8,COc1ccc(CN2CCCC(n3cccn3)C2)c(Cl)c1OC (stereo not given),4.48%
9,CC(C)C(=O)N1CCC(c2c(C(N)=O)sc3ccccc23)C1 (stereo not given),-2.66%
10,COc1ccccc1C(=O)Nc1ccc([C@@H](O)[C@H]2COCC(=O)N2)cc1,1.17%
11,Cn1cc(I)c(C(=O)NCCCn2cc(Br)cn2)n1,6.54%
12,O=S(=O)(NCc1ccnc(-n2ccnc2)c1)c1cncc(Cl)c1,3.46%
13,CCc1nc(CN(C)Cc2ncc(-c3cccs3)o2)cs1,9.15%
14,Cc1nonc1NC(=O)C1SCCc2sccc21 (stereo not given),-2.82%
15,CC1CCN(c2ccc(C(=O)N3CCCC3c3ccc[nH]3)cn2)CC1 (stereo not given),2.84%
16,CC(CNC(=O)c1cc(-n2cccn2)ccn1)Cn1ccnc1 (stereo not given),-3.43%
17,CC(C)Cc1nc(CS(C)(=O)=O)n(-c2ccccn2)n1,1.66%
18,COCC(=O)N1C[C@H]2CNC[C@@]2(C(=O)NCc2cc(C)n[nH]2)C1,8.29%
19,O=C(c1cnc(Cc2c(Cl)cccc2Cl)nc1O)N1CCNCC1,-3.01%
20,c1cncc(CN(Cc2ccc3c(c2)OCCO3)CC2CCCO2)c1 (stereo not given),1.22%
21,Fc1ccc(CN2CCOC[C@H](Oc3cccnc3)C2)cc1,7.35%
22,O=C(O)CC(CC(=O)N(Cc1ccsc1)C1CC1)c1cccs1 (stereo not given),7.8%

row,Compound,cytotoxicity at 10 µM
1,O=C(O)c1cc(-c2ccn(CC3CC3)n2)n2ccccc12,13.2%
2,O=C1N(c2cncnc2)CCC12CCCN(Cc1cccnc1)C2 (stereo not given),-79.6%
3,CC(=O)N1CCN([C@@H]2CCC[C@@H](N(C)C(=O)C3CC3)[C@H]2O)CC1,-5.97%
4,CC(C)c1cc(C2CCN(C(=O)Cn3cnc4ccccc43)CC2)[nH]n1,51.8%
5,NC(=O)N1CCCC(C(=O)NCc2noc(Cc3ccccc3)n2)C1 (stereo not given),2.4%
6,CNc1cc(CCNC(=O)C2CCCC2)nc(-c2ccccn2)n1,1.76%
7,O=C(COCC1CC1)Nc1ncccc1I,22.5%
8,NC(=O)c1csc(N2CCCC(c3n[nH]c(=O)n3-c3ccccc3)C2)n1 (stereo not given),8.84%
9,c1cn(CCn2cnnc2)c(-c2cc3n(n2)CCCNC3)n1,-0.309%
10,CCCc1nccn1-c1ccc(C(C)O)cc1 (stereo not given),5.38%
11,O=C(NCc1ccc(-n2cncn2)nc1)c1ccoc1,-2.38%
12,CCN1CC2(CCN(C(=O)C(C)Oc3cccc(Cl)c3)CC2)OC1=O (stereo not given),-4.68%
13,O=C(NCCC1CCN(CC(F)(F)F)CC1)C1COCCO1 (stereo not given),1.38%
14,CC(C)C(=O)NCCNC(=O)C(C)OCC(F)(F)F (stereo not given),-5.56%
15,CC(=O)NCCNC(=O)c1cc(Br)c2c(c1)OCCO2,-1.54%
16,CSC(C)(C)CNC(=O)NCc1cccc(-n2ccnc2)c1,32.9%
17,COc1ccc(-c2cc3nc([C@H](C)NC(=O)C4CC4)nn3cn2)cc1,-27%
18,CCn1ccnc1CN1CCOC(Cn2cccn2)C1 (stereo not given),-14.7%
19,Cc1ccn(CC(=O)N2CC[C@@H](c3ccc4ccccc4c3)[C@H](O)C2)n1,5.02%
20,CNC(=O)c1cc(C)ccc1NCc1cn2cc(C)ccc2n1,8.45%
21,COCC(=O)N1CCC(c2cc3nc(C)cc(C(F)(F)F)n3n2)CC1,4.49%
22,CCc1nc2n(n1)CC(NCC(=O)Nc1cc(C)on1)CC2 (stereo not given),-7.21%

row,Compound,cytotoxicity at 10 µM
1,CCn1c(CN2CCCC2)nnc1C1CCN(Cc2cc(C)no2)CC1,3.6%
2,CC(C)c1nc(CN2CCN(C(=O)OC(C)(C)C)C(C)C2)no1 (stereo not given),1.62%
3,COc1cccc(C2CCN2C(=O)c2cnccn2)c1 (stereo not given),12.2%
4,Cc1nn(C)c(C)c1C(C)NCc1ccsc1 (stereo not given),5.42%
5,Cn1cc(NC(=O)c2ccccn2)cc(Cl)c1=O,7.7%
6,CSCC(=O)N1CCN(CC(O)C(C)(C)C)CC1 (stereo not given),-5.66%
7,CC(C)(C)c1ncc2c(n1)CN(C(=O)c1ccc(-c3nc[nH]n3)cc1)C2,-16.8%
8,O=C1CCC(C(=O)Nc2ccc(=O)n(Cc3ccc(Cl)c(Cl)c3)c2)N1 (stereo not given),-8.47%
9,CC(C)(N)CNS(=O)(=O)Cc1cccc2cccnc12,14.5%
10,Cn1c(CN2CCOC(c3nc(C(C)(C)C)n[nH]3)C2)nnc1C1CC1 (stereo not given),5.37%
11,CCCn1nnnc1COc1ccc(C(=O)OC)cc1,-5.58%
12,Cc1ccc(OC2(C(=O)NC(C)Cc3ccncc3)CCNCC2)cc1 (stereo not given),-9.89%
13,CC(C)(C)CC(=O)N1CC[C@@H]2[C@H](CC1)N(S(C)(=O)=O)CCS2(=O)=O,-8.68%
14,O=C(CCOc1ccc(F)cc1)N1CCCC1Cn1cccn1 (stereo not given),-2.7%
15,CCCc1nnc(N2CCN(c3ccccc3Cl)CC2)o1,0.426%
16,CCc1nnc(CN2CCC3(CC2)Nc2ccccc2NC3=O)o1,-6.96%
17,Cc1cccc(CNc2cc(C3CCCNC3)ccn2)n1 (stereo not given),3.81%
18,CCOc1ccccc1N(C)C(=O)c1ccc(Cl)cn1,0.0381%
19,Cc1nn(C)c2cn(CC(=O)N3CCN(c4ccccn4)CC3)nc12,3.57%
20,CCn1nc(CNC(=O)C2CC(=O)N(C3CCCC3)C2)c2ccccc21 (stereo not given),-25.8%
21,CC(=O)NS(=O)(=O)c1ccc2c(c1)N(C)CCC2,-0.89%
22,Cc1ccc(C)c(S(=O)(=O)NC(=O)c2ccc(C)[nH]c2=O)c1,-1.07%

row,Compound,cytotoxicity at 10 µM
1,CCOC(=O)c1sc(NC(=O)CN(C)S(C)(=O)=O)c(C#N)c1C,16.6%
2,Cc1nc(C2CCCN(C(=O)c3cccc4c3OCCO4)C2)no1 (stereo not given),-8.93%
3,CC(=O)N1CCOC(c2nc(N(C)C)ncc2-c2cccc(F)c2)C1 (stereo not given),-27.5%
4,C[S+]([O-])c1nncn1CC(=O)c1ccc(Cl)c(Cl)c1 (stereo not given),-4.34%
5,CS(=O)(=O)N1CCc2[nH]cnc2C12CCN(C(=O)c1cccnc1)CC2,2.62%
6,O=C1CO[C@@H]2CN(Cc3nccs3)C[C@H]2N1Cc1ccncc1,-66.6%
7,CCN1CCN(C(=O)c2cc(-c3cccs3)cs2)CC1,2.93%
8,COc1ccc(-c2ccc(C(=O)N3CCOCC3CC(=O)O)o2)cc1 (stereo not given),1.79%
9,COc1cc(F)ccc1C(C(=O)O)N(C)CCN1CCCC1 (stereo not given),-13.4%
10,c1csc(-c2nc(CN3CCCC3Cn3cccn3)co2)c1 (stereo not given),11.1%
11,COCCNc1ccc(CC2CCNC2)cn1 (stereo not given),9.33%
12,Cc1cc(NS(=O)(=O)c2cnc3onc(C)c3c2)no1,4.43%
13,Cc1cnn(CC2CCCCN2CC(=O)Nc2nncs2)c1 (stereo not given),-0.208%
14,CCn1cc(CNC2CC(=O)N(CCc3cccc(Cl)c3)C2)cn1 (stereo not given),-8.54%
15,CCOc1ccc(CCC(=O)N2CC[C@H]3C(=O)NCCO[C@H]3C2)cc1,12.1%
16,CN(CCCOc1ccccc1)C(=O)c1csc(-c2nnc[nH]2)n1,10.4%
17,COc1ccc(CN2C[C@@H]3COC[C@@H](CC(=O)N4CCCC4)[C@@H]3C2)cc1,-18.8%
18,Cc1noc(C)c1CN(C)C(=O)C1CCCCN1S(C)(=O)=O (stereo not given),5.04%
19,COCCN(c1cc(C)nc2nc(C(F)(F)F)nn12)C1CCCC1,-0.0692%
20,COc1c(F)cc(CN2CCCC3(CC2)CNC(=O)O3)cc1Cl (stereo not given),0.465%
21,CCc1cc(C(=O)N2CCCn3nc(CCC(=O)O)cc3C2)cs1,-3.32%
22,Cc1ccsc1CN(CCCO)Cc1nc2ccccc2[nH]1,-21.3%
